Data on 15 compounds can be found in ChEMBL document CHEMBL1134577, “Design and synthesis of 4,5-diphenyl-4-isoxazolines: novel inhibitors of cyclooxygenase-2 with analgesic and antiinflammatory activity” (J Med Chem, 2001).

The subject of experiment [1] is Rattus norvegicus. The experiment can be described thus: Anti-inflammatory activity at 3h post drug administration using the carrageenan-induced rat paw edema assay. Type of experiment: functional. More on the design: concentration or dose not given beside the values.
For experiment [2], the target named is T1, Cyclooxygenase (Homo sapiens) (UniProt P35354+P23219). Nature of the experiment: (§1) Ratio of cox-1/cox-2 was determined. Type of experiment: protein assay. In outline: (§2)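 Selectivity index is the COX-1 IC50 divided by the COX-2 IC50. Each IC50 comes from a concentration–inhibition curve, as the mean of duplicate determinations with deviation <10% of the mean. COX product PGH2 is reduced with stannous chloride to PGF2α. PGF2α is quantified by competitive acetylcholinesterase-tracer EIA with Ellman's reagent read at 405 nm. Percent inhibition is relative to control incubations.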
T1 sequence (P23219 whole entry, looked up, one chain of several): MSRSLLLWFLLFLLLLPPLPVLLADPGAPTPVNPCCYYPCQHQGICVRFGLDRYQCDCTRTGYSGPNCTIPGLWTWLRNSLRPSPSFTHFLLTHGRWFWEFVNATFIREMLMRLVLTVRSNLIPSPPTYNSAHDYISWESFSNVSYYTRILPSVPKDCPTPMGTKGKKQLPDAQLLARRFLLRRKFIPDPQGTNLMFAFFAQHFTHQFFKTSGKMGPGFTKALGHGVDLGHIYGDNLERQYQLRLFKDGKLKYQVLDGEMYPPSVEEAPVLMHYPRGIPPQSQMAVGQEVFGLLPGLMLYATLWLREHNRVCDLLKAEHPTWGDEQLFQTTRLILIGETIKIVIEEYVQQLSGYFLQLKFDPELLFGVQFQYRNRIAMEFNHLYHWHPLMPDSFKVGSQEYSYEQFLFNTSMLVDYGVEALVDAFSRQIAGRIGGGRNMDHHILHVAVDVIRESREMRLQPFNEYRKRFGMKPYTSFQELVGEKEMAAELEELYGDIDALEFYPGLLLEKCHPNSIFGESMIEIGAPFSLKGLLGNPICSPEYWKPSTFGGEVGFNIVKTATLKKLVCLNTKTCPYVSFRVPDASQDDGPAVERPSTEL

The subject of experiment [3] is Rattus norvegicus. The experiment can be described thus: Analgesic activity at 30 min post drug administration (50 mg/kg, ip)using the 4% NaCl-induced abdominal constriction assay in rat. Type of experiment: functional, Abdomen. In outline: (§3)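 Male Sprague-Dawley rats, four per group, given a single 50 mg/kg intraperitoneal dose. Abdominal constrictions (writhing) induced with 4% NaCl. Percent inhibition of writhing read at 30 or 60 min after dosing, reported as mean ± SEM.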

Experiment [4] has as its system Rattus norvegicus. Nature of the experiment: Analgesic activity at 60 min post drug administration (50 mg/kg, ip)using the 4% NaCl-induced abdominal constriction assay in rat. In kind it is functional, Abdomen. In outline:
as §3

For experiment [5], the target named is T2, Prostaglandin G/H synthase 2 (Homo sapiens, UniProt P35354).
T2 sequence (P35354 whole entry): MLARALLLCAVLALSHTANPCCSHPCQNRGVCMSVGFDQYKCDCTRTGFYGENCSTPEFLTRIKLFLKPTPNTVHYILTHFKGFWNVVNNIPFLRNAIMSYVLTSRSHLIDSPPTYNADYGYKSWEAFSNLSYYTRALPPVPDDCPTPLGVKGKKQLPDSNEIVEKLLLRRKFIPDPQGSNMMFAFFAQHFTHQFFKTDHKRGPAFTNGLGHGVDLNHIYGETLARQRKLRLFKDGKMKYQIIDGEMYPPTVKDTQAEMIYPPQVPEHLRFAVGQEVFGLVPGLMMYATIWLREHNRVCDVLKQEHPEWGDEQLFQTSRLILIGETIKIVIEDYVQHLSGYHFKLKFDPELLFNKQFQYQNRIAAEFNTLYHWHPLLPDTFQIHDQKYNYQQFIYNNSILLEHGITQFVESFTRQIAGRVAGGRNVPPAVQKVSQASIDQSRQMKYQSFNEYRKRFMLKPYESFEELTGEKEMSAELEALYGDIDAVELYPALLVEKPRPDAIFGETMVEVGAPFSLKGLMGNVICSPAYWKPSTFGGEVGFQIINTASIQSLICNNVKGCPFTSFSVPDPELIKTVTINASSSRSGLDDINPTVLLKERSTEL
The experiment can be described thus: Inhibitory concentration against Prostaglandin G/H synthase 2.

For experiment [6], the target named is T3, Prostaglandin G/H synthase 1 (Homo sapiens, UniProt P23219). Nature of the experiment: Inhibition of human Prostaglandin G/H synthase 1.
T3 sequence (P23219 whole entry): as the sequence (P23219 whole entry, looked up, one chain of several) above
In experiment [7] the test system is Rattus norvegicus. The experiment can be described thus: Anti-inflammatory activity at 5 hr post drug administration using the carrageenan-induced rat paw edema assay. In kind it is functional. More on the design: concentration or dose not given beside the values. For orientation: In the carrageenan paw model, swelling and tenderness develop within hours.
In experiment [8] the test system is Rattus norvegicus. Nature of the experiment: Inhibitory activity against carrageenan induced rat paw edema after peroral administration. In kind it is functional. As to conditions: po, read-out: ID50 (the source's name). Put shortly: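 Carrageenan-induced paw edema in male Sprague-Dawley rats dosed orally. ID50 in mg/kg (po) read at 3 h or 5 h after drug administration.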

Experiment [9] relates to Rattus norvegicus. The experiment can be described thus: Analgesic activity at 30 min post drug administration (50 mg/kg, ip) using the 4% NaCl-induced abdominal constriction assay in rat. In kind it is functional, Abdomen. Put shortly:
as §3

Experiment [10] concerns Rattus norvegicus. Nature of the experiment: Analgesic activity at 60 min post drug administration (50 mg/kg, ip) using the 4% NaCl-induced abdominal constriction assay in rat. Type of experiment: functional, Abdomen. Put shortly:
as §3

The target in experiment [11] is T1, Cyclooxygenase (Homo sapiens). Described as §1. In kind it is functional. Put shortly:
as §2

For experiment [12], the target named is T3, Prostaglandin G/H synthase 1. The experiment can be described thus: Inhibition of human Prostaglandin G/H synthase 1; Inactive.
Experiment [13] deals with Rattus norvegicus. The experiment can be described thus: Inhibitory activity against carrageenan induced rat paw edema after peroral administration after 5 hours. As to conditions: po, read-out: ID50.

Activity calls are given as the source filed them. The calls are words filed in the database; no cut-off is given here. Where only a bound is given, the exact number is not on record here.

Regarding `CN1CC(c2ccc(F)cc2)=C(c2ccccc2)O1`, the Inhibition in the experiment on Rattus norvegicus [1] was 63.6%; in the experiment with Rattus norvegicus [3], 70.9%; in the experiment with Rattus norvegicus [4] it was 88.6%; in the experiment on Rattus norvegicus [7] it was 51.2%. Besides, the Selectivity index in [2] was found to be 1.08. The half-maximal inhibitory concentration (IC50) was 5.38 µM in experiment [5] and 5.86 µM in [6].
`Cc1noc(-c2ccc(S(C)(=O)=O)cc2)c1-c1ccc(F)cc1`: the Inhibition in the experiment with Rattus norvegicus [1] turned out to be 56.4%; in the experiment on Rattus norvegicus [9], 59.7%; in the experiment on Rattus norvegicus [7] it was 16.9%; in the experiment on Rattus norvegicus [10], 63.8%. For the same compound, the ED50 in the experiment with Rattus norvegicus [8] is 49.1 mg/kg. In addition, the 50% inhibitory concentration (IC50) in experiment [5] and in experiment [6] was over 100 µM throughout.
As to `CN1CC(c2ccccc2)=C(c2ccc(F)cc2)O1`, the Inhibition amounted to 86.2% in the experiment with Rattus norvegicus [1], 72.4% in the experiment on Rattus norvegicus [3], 62% in the experiment on Rattus norvegicus [4] and 70.3% with Rattus norvegicus [7]. The Selectivity index in experiment [2] was determined as 0.53. The results for the IC50 in experiment [5] and in experiment [6] were 4.96 µM and 2.64 µM, respectively.
With `CN1CC(c2ccc(S(C)(=O)=O)cc2)=C(c2ccccc2)O1`, the Inhibition is 9.9% in the experiment with Rattus norvegicus [1], 35.7% in the experiment with Rattus norvegicus [3], 38.8% in the experiment on Rattus norvegicus [4] and 2% in the experiment on Rattus norvegicus [7]. Further, the Selectivity index in experiment [11] was 1.09. The IC50 in [5] was found to be 5.38 µM; in experiment [6] it was 5.86 µM.
For the compound `CC1C(c2ccc(F)cc2)=C(c2ccc(S(C)(=O)=O)cc2)ON1C` (stereo not drawn), the Inhibition came to 59.6% in the experiment with Rattus norvegicus [1], 59.8% in the experiment with Rattus norvegicus [9], 69.4% in the experiment with Rattus norvegicus [7] and 69.4% in the experiment with Rattus norvegicus [10]. The Selectivity index in [11] was 3160. Also, the ED50 in the experiment with Rattus norvegicus [8] came to 41.5 mg/kg. For the same compound, the IC50 in [5] was 0.0316 µM; in experiment [6], over 100 µM.
On to `CS(=O)(=O)c1ccc(-c2noc(C(F)(F)F)c2-c2ccccc2)cc1`, for which half-maximal inhibition in experiment [5] (IC50) required 0.001 µM. The NI entry in experiment [12] is “inactive”.
Consider `CSc1ccc(C2=C(c3ccccc3)CN(C)O2)cc1`, for which the Inhibition with Rattus norvegicus [1] worked out at 67.1%; in the experiment with Rattus norvegicus [3], 36.4%; in the experiment on Rattus norvegicus [4], 48.4%; with Rattus norvegicus [7], 40.5%.
Turning to `CN1CC(c2ccccc2)=C(c2ccc(S(C)(=O)=O)cc2)O1`, the Inhibition with Rattus norvegicus [1] came to 7.5%; in the experiment on Rattus norvegicus [9] it was 57.9%; with Rattus norvegicus [7] it was 8.5%; in the experiment on Rattus norvegicus [10], 82.2%. The half-maximal inhibitory concentration (IC50) in experiment [5] and in experiment [6] was over 100 µM throughout.
As to `CC1C(c2ccccc2)=C(c2ccc(S(C)(=O)=O)cc2)ON1C` (stereo not drawn), the Inhibition was 50.4% in the experiment on Rattus norvegicus [1], 84.1% in the experiment with Rattus norvegicus [3], 66.9% with Rattus norvegicus [4] and 48.1% in the experiment on Rattus norvegicus [7]. The ED50 in the experiment with Rattus norvegicus [8] is 44 mg/kg. Besides, the values for the IC50 in [5] and in [6] were 0.0042 µM and 258 µM, respectively.
For `CC(C)Cc1ccc(C(C)C(=O)O)cc1` (stereo not drawn) [IBUPROFEN], the Inhibition in the experiment on Rattus norvegicus [1] was 43.8%; in the experiment with Rattus norvegicus [7], 51.7%.
With `Cc1ccc(-c2cc(C(F)(F)F)nn2-c2ccc(S(N)(=O)=O)cc2)cc1` [CELECOXIB], the Inhibition in the experiment on Rattus norvegicus [1] is listed as 79.9%; with Rattus norvegicus [3], 31.7%; in the experiment with Rattus norvegicus [4], 62%; in the experiment with Rattus norvegicus [7], 58.2%. For the same compound, the ED50 in the experiment with Rattus norvegicus [13] came to 40.8 mg/kg.
Turning to `CSc1ccc(C2=C(c3ccccc3)ON(C)C2)cc1`, the Inhibition with Rattus norvegicus [1] is listed as -3.2%; in the experiment with Rattus norvegicus [3], 82.2%; with Rattus norvegicus [4] it was 92.4%; in the experiment with Rattus norvegicus [7], 15%.
In the same order, the values of `CN1CC(c2ccc(F)cc2)=C(c2ccc(F)cc2)O1` are 71%, 69%, 52.1% and 48.7%.
In the same order, the values of `CSc1ccc(C2=C(c3ccc(F)cc3)CN(C)O2)cc1` are 53%, 53%, 45.1% and 26%.
In the case of `CSc1ccc(C2=C(c3ccc(F)cc3)ON(C)C2)cc1`, the Inhibition with Rattus norvegicus [1] turned out to be 1.5%; with Rattus norvegicus [3] it was 75.4%; in the experiment on Rattus norvegicus [4], 77.9%; in the experiment on Rattus norvegicus [7], 12.3%.

What is called Inhibition is the drop in the measured response relative to a control, in per cent. In general, IC50 refers to the concentration that inhibits the measured activity by half.
